Experiments:
[1] = target: T1, Amyloid-beta precursor protein (Homo sapiens, UniProt P05067); assay: Inhibition of human biotinylated amyloid beta (1 to 42) oligomerization assessed as decrease in oligomer abundance measured after 1 hr by ELISA
[2] = target: T1, Amyloid-beta precursor protein; assay: Inhibition of human amyloid beta (1 to 40) fibrillization at 20 uM measured every 15 mins for 100 hrs by Thioflavin-T fluorescence assay relative to control
Procedure, shortened: (§1)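 Aβ40 monomerized in HFIP (1 mg/mL), dried under argon, diluted to 20 μM final in 20 mM Tris, 8 μM ThT, 0.3 M NaCl, pH 7.4. Compounds added in DMSO, triplicate; DMSO-only control taken as 100% aggregation. ThT fluorescence (ex 450/em 482 nm) read every 15 min for ~100 h; percent inhibition versus control, averaged over three independent samples.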

[3] = target: T1, Amyloid-beta precursor protein; assay: Inhibition of human amyloid beta (1 to 40) fibrillization at 100 uM measured every 15 mins for 100 hrs by Thioflavin-T fluorescence assay relative to control; procedure, shortened: as §1

T1 sequence (P05067 whole entry): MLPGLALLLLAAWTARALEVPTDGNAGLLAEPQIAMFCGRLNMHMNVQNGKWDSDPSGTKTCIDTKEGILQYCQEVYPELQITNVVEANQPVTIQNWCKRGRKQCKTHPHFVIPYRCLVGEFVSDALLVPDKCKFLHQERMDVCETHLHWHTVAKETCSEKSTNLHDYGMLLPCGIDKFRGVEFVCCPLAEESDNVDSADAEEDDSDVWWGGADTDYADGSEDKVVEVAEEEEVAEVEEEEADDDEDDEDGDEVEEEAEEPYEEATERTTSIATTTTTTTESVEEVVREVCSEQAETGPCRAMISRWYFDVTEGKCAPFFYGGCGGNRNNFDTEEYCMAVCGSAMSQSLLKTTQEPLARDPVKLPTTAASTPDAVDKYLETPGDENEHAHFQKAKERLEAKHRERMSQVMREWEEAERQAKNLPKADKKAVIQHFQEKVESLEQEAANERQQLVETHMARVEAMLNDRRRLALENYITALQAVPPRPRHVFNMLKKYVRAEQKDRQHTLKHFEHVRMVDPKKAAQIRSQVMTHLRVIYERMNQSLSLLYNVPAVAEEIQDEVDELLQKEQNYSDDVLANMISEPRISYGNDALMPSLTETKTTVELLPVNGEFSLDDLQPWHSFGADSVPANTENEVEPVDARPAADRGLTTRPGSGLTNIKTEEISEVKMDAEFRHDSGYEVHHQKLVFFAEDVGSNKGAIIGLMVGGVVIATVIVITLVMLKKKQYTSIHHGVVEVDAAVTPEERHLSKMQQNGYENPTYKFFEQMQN

IC50 ([1]; read-out: IC50) [µM]	inhibition [2] [%]	inhibition [3] [%]	IC50 [1]	Structure (SMILES)
65.1				COc1cc(/C=C/C(=O)N2CCCC2)ccc1OCc1ccccc1
1.8	5.5	20.6		COc1cc(/C=C/C(=O)N2CC(C(=O)NCCOc3ccccc3)C2)ccc1OCc1ccccc1
			Not Active	CCCN(CCC)C(=O)/C=C/c1ccc(OCc2cc(F)cc(F)c2)c(OC)c1
45.8		8.81		COc1cc([C@H]2C[C@@H]2C(=O)N(C)C)ccc1OCc1ccccc1
226	9.75	36.8		COc1cc(/C=C/C(=O)O)ccc1O [FERULATE]
			Not Active	COc1cc(/C=C/C(=O)N2CCN(c3ccccc3)CC2)ccc1OCc1ccccc1
78.1				COc1cc(/C=C/C(=O)N2CCOCC2)ccc1OCc1ccccc1
			Not Active	CCCN(CCC)C(=O)/C=C/c1ccc(OCc2cc(OC)cc(OC)c2)c(OC)c1
8.17				COc1cc(/C=C/C(=O)NCCC(=O)N2CCCCC2)ccc1OCc1ccccc1
98.5		0		COc1cc(/C=C/C(=O)Nc2nnn[nH]2)ccc1OCc1ccccc1
119	73.1	91.9		CCN(CC)C(=O)/C=C/c1ccc(O)c(O)c1
			Not Active	COc1cc(/C=C/c2cnco2)ccc1OCc1ccccc1
3.65				COc1cc(/C=C/C(=O)N2CC(C(=O)NCc3ccc(F)cc3)C2)ccc1OCc1ccccc1
3.61				COc1cc(/C=C/C(=O)N2CC(C(=O)NCc3ccco3)C2)ccc1OCc1ccccc1
			Not Active	CCN(CC)C(=O)/C=C/c1ccc(OCc2cscn2)c(OC)c1
18.7	0	13.3		COc1cc([C@H]2C[C@@H]2C(=O)N2CCCCC2)ccc1OCc1ccccc1
107				COc1cc(/C=C/C(=O)N2CC(F)(F)C2)ccc1OCc1ccccc1
			Not Active	COc1cc(/C=C/C(=O)NCCOc2ccccc2)ccc1OCc1ccccc1
			Not Active	COc1cc(/C=C/C(=O)NCc2ccccc2)ccc1OCc1ccccc1
98.8				CCCN(CCC)C(=O)/C=C/c1ccc(O)c(OC)c1
79.9				COc1cc(/C=C/C(=O)N(C)OC)ccc1OCc1ccccc1
16.8				COc1cc(/C=C/C(=O)N2CCC[C@@H]2C(=O)NCCOc2ccccc2)ccc1OCc1ccccc1
10.6	1.95	3.62		CCN(CC)C(=O)/C=C/c1ccc(OS(=O)(=O)c2ccc(C)cc2)c(OC)c1
9.91		0		COc1cc(-c2cncn2CCC(=O)NCCc2ccccc2)ccc1OCc1ccccc1
17.1				COc1cc(/C=C/C(=O)N2CCC[C@H]2C(=O)N2CCCCC2)ccc1OCc1ccccc1
			Not Active	CCCN(CCC)C(=O)/C=C/c1ccc(OCCCOc2ccccc2)c(OC)c1
7.76	5.98	13.8		COc1cc(-c2cncn2CCC(=O)NCCOc2ccccc2)ccc1OCc1ccccc1

IC50 ([1]; read-out: IC50) [µM]	inhibition [2] [%]	inhibition [3] [%]	IC50 [1]	Structure (SMILES)
12.4	9.35	17		CCCN(CCC)C(=O)/C=C/c1ccc(OCc2ccccc2)c(OC)c1
18.7				COc1cc(/C=C/C(=O)N2CCC[C@H]2C(=O)NCc2ccccc2)ccc1OCc1ccccc1
27.9	7.28	13.4		COc1cc(/C=C/C(=O)N2CCCCC2)ccc1OCc1ccccc1
24.6		0		COc1cc(/C=C/C(=O)N(C)C)ccc1OCc1ccccc1
45.3				CCCN(CCC)C(=O)/C=C/c1ccc(OC)c(OC)c1
35.7				COc1cc(/C=C/C(=O)N2CC(C(=O)N3CCOCC3)C2)ccc1OCc1ccccc1
39.3		0		CCN(CC)C(=O)/C=C/c1ccc(OCc2ccccc2)c(OC)c1
8.59				COc1cc(/C=C/C(=O)N2CCC[C@H]2C(=O)NCCOc2ccccc2)ccc1OCc1ccccc1
17.8				COc1cc(/C=C/C(=O)N2CCC[C@@H]2C(=O)NCc2ccccc2)ccc1OCc1ccccc1
205				CCN(CC)C(=O)/C=C/c1ccc(O)c(OC)c1
21.8				COc1cc(/C=C/C(=O)N2CC(C(=O)N3CC(F)(F)C3)C2)ccc1OCc1ccccc1
10.6	0.29	22.3		COc1cc(/C=C/CN2CCCCC2)ccc1OCc1ccccc1
17.9				COc1cc(/C=C/C(=O)NCCC(=O)NCCOc2ccccc2)ccc1OCc1ccccc1
81.6				COc1cc(/C=C/C(=O)NCCC(=O)NCc2ccccc2)ccc1OCc1ccccc1
12.8				CCN(CC)C(=O)C1CN(C(=O)/C=C/c2ccc(OCc3ccccc3)c(OC)c2)C1
			Not Active	CCN(CC)C(=S)/C=C/c1ccc(OCc2ccccc2)c(OC)c1
19.2				COc1ccc(CNC(=O)[C@@H]2CCCN2C(=O)/C=C/c2ccc(OCc3ccccc3)c(OC)c2)cc1
			Not Active	COc1cc(/C=C/C(=O)NCc2ccco2)ccc1OCc1ccccc1
		9.56	Not Active	COc1cc(/C=C/c2nnn[nH]2)ccc1OCc1ccccc1
	2.21	27.5	Not Active	COc1cc(-c2cncn2Cc2ccccc2)ccc1OCc1ccccc1
54.2				COc1ccc(CNC(=O)CCNC(=O)/C=C/c2ccc(OCc3ccccc3)c(OC)c2)cc1
	0	44.1	Not Active	COc1cc(/C=C/C(O)C(F)(F)F)ccc1OCc1ccccc1 (stereo not given)
10.6				COc1cc(/C=C/C(=O)N2CC(C(=O)N3CCCCC3)C2)ccc1OCc1ccccc1
34.9		6.49		CCN(CC)C(=O)CCc1ccc(OCc2ccccc2)c(OC)c1
3.13	14.8	48.2		COc1cc(/C=C/C(=O)N2CC(C(=O)NCc3ccccc3)C2)ccc1OCc1ccccc1
			Not Active	CCN(CC)C(=O)/C=C/c1ccc(OCc2cccnc2)c(OC)c1
4.78				COc1ccc(CNC(=O)C2CN(C(=O)/C=C/c3ccc(OCc4ccccc4)c(OC)c3)C2)cc1
